Reference: ChEMBL document CHEMBL1146725, “Discovery and SAR of potent, orally available and brain-penetrable 5,6-dihydro-4H-3-thia-1-aza-benzo[e]azulen- and 4,5-dihydro-6-oxa-3-thia-1-aza-benzo[e]azulen derivatives as neuropeptide Y Y5 receptor antagonists” (Bioorg Med Chem Lett, 2004)
“And” between values parts separate entries of the source, which are not always exact repeats. Identical values can stand only once.

Columns and labels:
[1] = biological target: T1, Neuropeptide Y receptor type 5 (Homo sapiens, UniProt Q15761); experiment: (§1) In vitro binding affinity against human neuropeptide Y5 receptor
T1 sequence (Q15761 whole entry): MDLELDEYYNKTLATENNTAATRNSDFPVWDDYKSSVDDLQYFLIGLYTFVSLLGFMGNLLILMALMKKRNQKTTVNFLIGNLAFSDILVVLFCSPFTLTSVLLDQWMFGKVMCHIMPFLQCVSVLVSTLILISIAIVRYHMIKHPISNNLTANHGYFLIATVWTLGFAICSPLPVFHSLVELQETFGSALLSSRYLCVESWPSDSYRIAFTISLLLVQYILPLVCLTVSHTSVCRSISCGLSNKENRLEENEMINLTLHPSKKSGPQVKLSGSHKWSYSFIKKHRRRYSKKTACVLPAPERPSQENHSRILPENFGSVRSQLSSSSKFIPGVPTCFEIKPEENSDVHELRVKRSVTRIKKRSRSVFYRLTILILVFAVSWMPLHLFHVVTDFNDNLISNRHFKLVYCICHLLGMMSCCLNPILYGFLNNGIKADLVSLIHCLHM

[2] = (§2) Concentration (30 mg/kg, p.o.) in rat hypothalamus after 6 hours; format: ADME, organism-based; details: hypothalamus, po
Summary of the method: (§3)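 Male rats (RA238), fasted overnight, given 30 mg/kg by oral gavage (5 mL/kg) in 20% Cremophore EL/water (w/w). Plasma and hypothalamus were sampled at 2 and 6 h post-dose and levels measured by LC-MS. Values are the mean of 3-6 animals per time point, as µg/mL plasma and µg/g hypothalamus.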

[3] = Concentration (30 mg/kg, p.o.) in rat plasma after 2 hours; format: ADME, organism-based; details: plasma, po; summary of the method: as §3
[4] = biological target: T1, Neuropeptide Y receptor type 5; experiment: as §1; remark: listed apart in the source
Summary of the method: (§4)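 Reported as IC50 (nM), each value the mean of three separate experiments.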

[5] = (§5) Concentration (30 mg/kg, p.o.) in rat hypothalamus after 2 hours; format: ADME, organism-based; details: hypothalamus, po; summary of the method: as §3
[6] = (§6) Concentration (30 mg/kg, p.o.) in rat plasma after 6 hours; format: ADME, organism-based; details: plasma, po; summary of the method: as §3
Rattus norvegicus [7] = experiment: as §2; format: ADME, organism-based; details: in vivo, po, 6 h; summary of the method: as §3
Rattus norvegicus [8] = experiment: as §5; format: ADME, organism-based; details: in vivo, po, 2 h; summary of the method: as §3
Rattus norvegicus [9] = experiment: as §6; format: ADME, organism-based; details: in vivo, po, 6 h; summary of the method: as §3
[10] = biological target: T1, Neuropeptide Y receptor type 5; experiment: In vitro binding affinity against human neuropeptide Y5 receptor measured as Ca+ response; summary of the method: as §4

Structure (SMILES)	IC50 [1]	further results
Cc1ccc2c(c1)-c1nc(NCC3CCN(C(=O)c4ccccn4)CC3)sc1CCO2	25 nM	–
O=C1CC[C@H](C(=O)N2CCC(CNc3nc4c(s3)CCCc3ccc(F)cc3-4)CC2)O1	4 nM	–
O=C([C@H]1CCCO1)N1CCC(CNc2nc3c(s2)CCOc2ccc(F)cc2-3)CC1	–	concentration at 6 h [2]: 1080 ng/g; concentration at 2 h [3]: 970 ng/mL; IC50 [4]: 5 nM; concentration at 2 h [5]: 2440 ng/g; concentration at 6 h [6]: 390 ng/mL
COCCNCC(=O)N1CCC(CNc2nc3c(s2)CCCc2ccc(F)cc2-3)CC1	2 nM	–
O=C(CC1CC1)N[C@H]1CC[C@H](CNc2nc3c(s2)CCCc2ccc(F)cc2-3)CC1	6 nM	–
CN(C)C(=O)CCCCNc1nc2c(s1)CCCc1ccc(F)cc1-2	25 nM	–
CN(CC(=O)N1CCC(CNc2nc3c(s2)CCCc2ccc(F)cc2-3)CC1)CC1CC1	3 nM	–
O=C(CNCC1CC1)N1CCC(CNc2nc3c(s2)CCCc2ccc(F)cc2-3)CC1	6 nM	–
O=C(CN1CCCCC1)N1CCC(CNc2nc3c(s2)CCOc2ccc(F)cc2-3)CC1	–	IC50 [4]: 71 nM
COCCC(=O)N1CCC(CNc2nc3c(s2)CCOc2ccc(F)cc2-3)CC1	–	IC50 [4]: 22 nM
O=C(CN1CCCCC1)N[C@H]1CC[C@H](CNc2nc3c(s2)CCCc2ccc(F)cc2-3)CC1	29 nM	–
O=C([C@H]1CCCO1)N1CCC(CNc2nc3c(s2)CCCc2ccc(F)cc2-3)CC1	2 nM	Concentration (Rattus norvegicus [7]): 0.67 µg/g; concentration at 6 h [2]: 670 ng/g; Concentration (Rattus norvegicus [8]): 0.86 µg/g and 2.44 µg/g; Concentration (Rattus norvegicus [9]): 0.22 µg/mL; concentration at 6 h [6]: 220 ng/mL
O=C([C@@H]1CCCO1)N1CCC(CNc2nc3c(s2)CCOc2ccc(F)cc2-3)CC1	–	concentration at 6 h [2]: 640 ng/g; concentration at 2 h [3]: 930 ng/mL; IC50 [4]: 19 nM; concentration at 2 h [5]: 5480 ng/g; concentration at 6 h [6]: 140 ng/mL
Fc1ccc(-c2csc(Nc3ccccc3)n2)cc1	1600 nM	–
COCC(=O)N1CCC(CNc2nc3c(s2)CCCc2ccc(F)cc2-3)CC1	2 nM	–
COCCC(=O)N1CCC(CNc2nc3c(s2)CCCc2ccc(F)cc2-3)CC1	2 nM	–
Cc1ccc2c(c1)-c1nc(NCC3CCN(C(=O)C(C)C)CC3)sc1CCO2	5 nM	concentration at 6 h [2]: 880 ng/g; IC50 [10]: 61 nM; concentration at 2 h [3]: 840 ng/mL; concentration at 2 h [5]: 2420 ng/g; concentration at 6 h [6]: 330 ng/mL
CN(C)S(=O)(=O)NC[C@H]1CC[C@H](Nc2nc3c(s2)-c2ccccc2Sc2ccccc2-3)CC1	15 nM	–
CN(C)CCCC(=O)N[C@H]1CC[C@H](CNc2nc3c(s2)CCCc2ccc(F)cc2-3)CC1	290 nM	–
CCCCC(=O)N1CCC(CNc2nc3c(s2)CCOc2ccc(C)cc2-3)CC1	7 nM	–
CN(C)CC(=O)N1CCC(CNc2nc3c(s2)CCCc2ccc(F)cc2-3)CC1	4 nM	–
CC(C)N1CCN(CC(=O)N[C@H]2CC[C@H](CNc3nc4c(s3)CCCc3ccc(F)cc3-4)CC2)CC1	210 nM	–

Structure (SMILES)	IC50 [1]	further results
CC(C)C(=O)N1CCC(CNc2nc3c(s2)CCOc2cc(F)c(Cl)cc2-3)CC1	13 nM	–
CC(=O)NC1CCN(CC(=O)Nc2nc3c(s2)CCCc2ccc(F)cc2-3)CC1	78 nM	–
CN(CC(=O)N1CCC(CNc2nc3c(s2)CCOc2ccc(F)cc2-3)CC1)CC1CC1	–	IC50 [4]: 18 nM
O=C(CN1CCOCC1)N1CCC(CNc2nc3c(s2)CCOc2ccc(F)cc2-3)CC1	–	IC50 [4]: 41 nM
CCCN(C)CC(=O)N[C@H]1CC[C@H](CNc2nc3c(s2)CCCc2ccc(F)cc2-3)CC1	6 nM	–
CC(C)C(=O)N1CCC(CNc2nc3c(s2)CCOc2cc(F)c(F)cc2-3)CC1	40 nM	–
CCCCC(=O)N[C@H]1CC[C@H](CNc2nc3c(s2)CCCc2ccc(F)cc2-3)CC1	6 nM	–
O=C(CNCC1CCCO1)N1CCC(CNc2nc3c(s2)CCCc2ccc(F)cc2-3)CC1 (stereo not given)	6 nM	–
CN1CCN(CC(=O)N2CCC(CNc3nc4c(s3)CCCc3ccc(F)cc3-4)CC2)CC1	24 nM	–
O=C(CCN1CCCCC1)N[C@H]1CC[C@H](CNc2nc3c(s2)CCCc2ccc(F)cc2-3)CC1	150 nM	–
CCOCC(=O)N1CCC(CNc2nc3c(s2)CCOc2ccc(F)cc2-3)CC1	28 nM	–
O=C1CCCN1[C@H]1CC[C@H](CNc2nc3c(s2)CCCc2ccc(F)cc2-3)CC1	5 nM	–
CCCCC(=O)N1CCC(CNc2nc3c(s2)CCOc2cc(F)c(F)cc2-3)CC1	38 nM	–
O=C(c1ccccc1F)N1CCC(CNc2nc3c(s2)CCCc2ccc(F)cc2-3)CC1	20 nM	–
CS(=O)(=O)NC[C@H]1CC[C@H](Nc2nc(-c3ccc(F)cc3)cs2)CC1	23 nM	–
O=C(CN1CCCCC1)N1CCC(CNc2nc3c(s2)CCCc2ccc(Cl)cc2-3)CC1	7 nM	–
COC[C@@H]1CCCN1CC(=O)N1CCC(CNc2nc3c(s2)CCCc2ccc(F)cc2-3)CC1	3 nM	–
O=C(CN1CCCCC1)N1CCC(CNc2nc3c(s2)CCCc2ccccc2-3)CC1	6 nM	–
CC(C)C(=O)N1CCC(CNc2nc3c(s2)CCOc2cc(Cl)c(F)cc2-3)CC1	99 nM	–
Cc1ccc2c(c1)-c1nc(NCC3CCN(C(=O)[C@@H]4CCCO4)CC3)sc1CCO2	17 nM	–
CC(=O)N1CCC(CNc2nc3c(s2)CCOc2ccc(F)cc2-3)CC1	–	IC50 [4]: 69 nM
CC(C)C(=O)N1CCC(CNc2nc3c(s2)CCCc2ccc(F)cc2-3)CC1	2 nM	–

Structure (SMILES)	IC50 [1]	further results
COCC(=O)N1CCC(CNc2nc3c(s2)CCOc2ccc(F)cc2-3)CC1	–	IC50 [4]: 37 nM
O=C(CN1CCOCC1)N1CCC(CNc2nc3c(s2)CCCc2ccc(F)cc2-3)CC1	2 nM	–
COc1ccc2c(c1)-c1nc(NCC3CCN(C(=O)CCN4CCCCC4)CC3)sc1CCO2	2460 nM	–
CC(=O)C1(c2ccccc2)CCC(CC(=O)Nc2nc3c(s2)CCCc2ccc(F)cc2-3)CC1 (stereo not given)	15 nM	–
O=C(N[C@H]1CC[C@H](CNc2nc3c(s2)CCCc2ccc(F)cc2-3)CC1)c1cccs1	15 nM	–
Nc1nc2c(s1)-c1ccccc1Sc1ccccc1-2	1800 nM	–
O=C(N[C@H]1CC[C@H](CNc2nc3c(s2)CCCc2ccc(F)cc2-3)CC1)C1CC1	6 nM	–
O=C(C1CCOC1)N1CCC(CNc2nc3c(s2)CCCc2ccc(F)cc2-3)CC1 (stereo not given)	1 nM	concentration at 6 h [2]: 440 ng/g; concentration at 2 h [3]: 540 ng/mL; concentration at 2 h [5]: 1220 ng/g; concentration at 6 h [6]: 140 ng/mL
O=C(CN1CCCCC1)N1CCC(CNc2nc3c(s2)CCCc2ccc(F)cc2-3)CC1	4 nM	concentration at 6 h [2]: 620 ng/g; concentration at 2 h [3]: 240 ng/mL; concentration at 2 h [5]: 1170 ng/g; concentration at 6 h [6]: 130 ng/mL
COC(=O)N[C@H]1CC[C@H](CNc2nc3c(s2)CCCc2ccc(F)cc2-3)CC1	2 nM	–
CCCCC(=O)N1CCC(CNc2nc3c(s2)CCOc2ccc(OC)cc2-3)CC1	17 nM	–
CN(C)CC(=O)N[C@H]1CC[C@H](CNc2nc3c(s2)CCCc2ccc(F)cc2-3)CC1	81 nM	–
Cc1ccc2c(c1)-c1nc(NCC3CCN(C(=O)COC(C)C)CC3)sc1CCO2	21 nM	–
CC(=O)N1CCC(CNc2nc3c(s2)CCCc2ccc(F)cc2-3)CC1	2 nM	concentration at 6 h [2]: 290 ng/g; IC50 [10]: 254 nM; concentration at 2 h [3]: 950 ng/mL; concentration at 2 h [5]: 3700 ng/g; concentration at 6 h [6]: 70 ng/mL
COCCCNCC(=O)N1CCC(CNc2nc3c(s2)CCCc2ccc(F)cc2-3)CC1	15 nM	–
CN(C)S(=O)(=O)NC[C@H]1CC[C@H](Nc2nc3c(s2)CCSc2ccc(F)cc2-3)CC1	3 nM	–
CCOC(=O)N1CCC(CNc2nc3c(s2)CCCc2ccc(F)cc2-3)CC1	4 nM	–
CCOCC(=O)N1CCC(CNc2nc3c(s2)CCOc2ccc(C)cc2-3)CC1	18 nM	–
CCCCC(=O)N1CCC(CNc2nc3c(s2)CCOc2cc(F)c(Cl)cc2-3)CC1	20 nM	–
O=C(C1CC1)N1CCC(CNc2nc3c(s2)CCCc2ccc(F)cc2-3)CC1	2 nM	–
